Reference: paper PMC10917149 (European journal of medicinal chemistry, 2023)
Entries after “also recorded” stand apart in the source; their conditions may differ. Like-named read-outs stand apart in the source and are kept apart here.

Assays:
AI-sensitive GPCRs [1] = assay: Competition for [3H]WIN55212-2 binding in HEK293 cell membranes; design: species or system human
How it was run: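 P2 membrane fractions were prepared from independent HEK293 cultures, which lack CB1R and CB2R. Membranes were incubated with [³H]WIN55212-2 and increasing concentrations of test compound, and specific binding was measured by filtration. Nonspecific binding was defined with 1 μM unlabelled WIN55212-2.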

AI-sensitive GPCRs [2] = assay: [35S]GTPγS binding in HEK293 cell membranes; assay type: biochemical, human; conditions: for [35S]GTPγS response after pertussis toxin: PTX 100 ng/ml pretreatment of HEK293 cells for 20 h
mouse CB2R = conditions: cited from earlier work
human CB1R = human CB1R (Homo sapiens, UniProt P21554); assay: CB1R internalization in HEK293 cells stably expressing HA-tagged CB1R; assay type: cell-based; conditions: AI compounds tested at 3 μM
Chain of human CB1R (P21554 whole entry): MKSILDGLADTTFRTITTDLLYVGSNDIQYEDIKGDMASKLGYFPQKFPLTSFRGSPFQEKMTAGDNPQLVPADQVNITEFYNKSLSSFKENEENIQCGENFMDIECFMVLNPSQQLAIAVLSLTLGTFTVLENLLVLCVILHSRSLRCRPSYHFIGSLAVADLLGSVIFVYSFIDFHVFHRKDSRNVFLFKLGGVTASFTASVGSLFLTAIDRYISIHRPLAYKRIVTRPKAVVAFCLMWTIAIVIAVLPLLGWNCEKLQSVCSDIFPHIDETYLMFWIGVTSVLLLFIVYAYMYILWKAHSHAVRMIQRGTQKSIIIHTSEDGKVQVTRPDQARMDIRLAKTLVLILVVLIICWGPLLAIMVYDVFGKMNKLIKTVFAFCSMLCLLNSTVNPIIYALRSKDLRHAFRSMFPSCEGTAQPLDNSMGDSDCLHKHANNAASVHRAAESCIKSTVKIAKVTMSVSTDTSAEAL
How it was run: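 Human CB1R carrying an HA tag was expressed in cultured HEK293 cells. Test compound was applied at 3 μM, with CP55940 at 1 μM as the positive control. Internalization was read as % of vehicle control. Data are mean ± SEM of 3–5 independent experiments, compared by one-way ANOVA with Bonferroni post-test.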

human CB2R = human CB2R (Homo sapiens, UniProt P34972); assay: CB2R internalization in HEK293 cells stably expressing HA-tagged CB2R; assay type: cell-based; conditions: AI compounds tested at 3 μM
Chain of human CB2R (P34972 whole entry): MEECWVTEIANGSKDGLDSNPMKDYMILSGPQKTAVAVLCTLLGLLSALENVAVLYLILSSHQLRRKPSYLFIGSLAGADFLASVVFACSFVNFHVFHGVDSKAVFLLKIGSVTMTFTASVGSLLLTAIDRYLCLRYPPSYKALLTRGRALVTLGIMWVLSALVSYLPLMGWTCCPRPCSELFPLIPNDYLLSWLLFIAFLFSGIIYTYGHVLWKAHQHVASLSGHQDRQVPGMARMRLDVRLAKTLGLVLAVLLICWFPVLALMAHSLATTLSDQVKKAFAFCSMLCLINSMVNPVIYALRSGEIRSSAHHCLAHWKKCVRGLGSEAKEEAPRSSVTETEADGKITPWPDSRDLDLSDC
How it was run: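 HA-tagged human CB2R was expressed heterologously in cultured HEK293 cells. Test compound was given at 3 μM, with or without the CB2R antagonist AM630 at 1 μM; CP55940 at 1 μM served as the positive control. Internalization was expressed as % of vehicle control. Mean ± SEM of 3–5 independent experiments; one-way ANOVA with Bonferroni post-test.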

CB1R and CB2R = assay: Competition for [3H]CP55940 binding in HEK293 cell membranes; design: species or system human; conditions: HEK293 cell membranes without heterologous CB1R/CB2R
[3] = read-out: KiHigh (AIHigh binding sites), high affinity site

CC1=C(CCN2CCOCC2)c2ccccc2/C1=C\c1cccc2ccccc12 [Compound 33, reference compound]
competition for [3H]WIN55212-2 binding (in words) (AI-sensitive GPCRs [1]): compete | stimulation of [35S]GTPγS binding (in words) (AI-sensitive GPCRs [2]): stimulated

Cc1c(C(=O)c2cccc3ccccc23)c2cccc3c2n1[C@H](CN1CCOCC1)CO3 [WIN55212–3, reference compound]
competition for [3H]WIN55212-2 binding (in words) (AI-sensitive GPCRs [1]): absence of competition

Cc1ccc(C(=O)c2c(C)n(CCN3CCOCC3)c3ccccc23)c2ccccc12 [Compound 2]
activation of mouse CB2R measured by receptor internalization (mouse CB2R): do not activate | CB1R internalization (in words) (human CB1R): retained significant activity; also recorded: stimulate significant CB1R internalization | CB2R internalization (in words) (human CB2R): stimulated significant CB2R internalization; also recorded: activate | manner of competition for [3H]WIN55212-2 binding (biphasic / monophasic) (AI-sensitive GPCRs [1]): biphasic | Ki (AI-sensitive GPCRs [1]; [3]): 0.8 nM

Cc1c(C(=O)c2cccc3ccccc23)c2cccc3c2n1[C@@H](CN1CCOCC1)CO3 [WIN55212-2, reference compound]
manner of competition for [3H]WIN55212-2 binding (biphasic / monophasic) (AI-sensitive GPCRs [1]): biphasic | Ki (AI-sensitive GPCRs [1]; read-out: KiHigh, high affinity site of biphasic competition curve): 0.043 nM | Ki (AI-sensitive GPCRs [1]; read-out: KiLow, low affinity site of biphasic competition curve): 7.2 nM

Cc1ccc(C(=O)c2c(C)n(CCN3CCOCC3)c3cc(Cl)ccc23)c2ccccc12 [Compound 10]
KiLow (AILow binding sites) (AI-sensitive GPCRs [1]; low affinity site): undetectable | stimulation of [35S]GTPγS binding (in words) (AI-sensitive GPCRs [2]): increase | [35S]GTPγS response after pertussis toxin (AI-sensitive GPCRs [2]): pertussis toxin-sensitive

SR144528
competition for [3H]CP55940 binding (in words) (CB1R and CB2R): failed to compete

Cc1ccc(C(=O)c2c3n(c4ccccc24)CCCC3)c2ccccc12 [Compound 4]
activation of mouse CB2R measured by receptor internalization (mouse CB2R): do not activate | CB1R internalization (in words) (human CB1R): retained significant activity; also recorded: stimulate significant CB1R internalization | CB2R internalization (in words) (human CB2R): stimulated significant CB2R internalization; also recorded: activate | manner of competition for [3H]WIN55212-2 binding (biphasic / monophasic) (AI-sensitive GPCRs [1]): biphasic

C1=C(CCN2CCOCC2)c2ccccc2/C1=C\c1cccc2ccccc12 [Compound 31, reference compound]
competition for [3H]WIN55212-2 binding (in words) (AI-sensitive GPCRs [1]): compete | stimulation of [35S]GTPγS binding (in words) (AI-sensitive GPCRs [2]): stimulated

Cc1c(C(=O)NN2CCCCC2)nn(-c2ccc(Cl)cc2Cl)c1-c1ccc(Cl)cc1 [SR141617]
competition for [3H]CP55940 binding (in words) (CB1R and CB2R): failed to compete

Cc1ccc(C(=O)c2c(C)n(CCN3CCOCC3)c3ncccc23)c2ccccc12 [Compound 12]
activation of mouse CB2R measured by receptor internalization (mouse CB2R): do not activate | CB1R internalization (in words) (human CB1R): retained significant activity; also recorded: stimulate significant CB1R internalization | CB2R internalization (in words) (human CB2R): stimulated significant CB2R internalization; also recorded: activate | enhanced activity at AIHigh versus AILow (AI-sensitive GPCRs [1]): ~ 1000 fold | manner of competition for [3H]WIN55212-2 binding (biphasic / monophasic) (AI-sensitive GPCRs [1]): biphasic | Ki (AI-sensitive GPCRs [1]; [3]): 0.4 nM | stimulation of [35S]GTPγS binding (in words) (AI-sensitive GPCRs [2]): increase | [35S]GTPγS response after pertussis toxin (AI-sensitive GPCRs [2]): pertussis toxin-sensitive

Cc1ccc(C(=O)c2c(C)n(CC(F)(F)F)c3ccccc23)c2ccccc12 [Compound 5]
activation of mouse CB2R measured by receptor internalization (mouse CB2R): do not activate | CB1R internalization (in words) (human CB1R): inactive | CB2R internalization (in words) (human CB2R): stimulated significant CB2R internalization; also recorded: activate

Cc1ccc(C(=O)c2c(C)n(CCN3CCOCC3)c3ccc(Cl)cc23)c2ccccc12 [Compound 9]
manner of competition for [3H]WIN55212-2 binding (biphasic / monophasic) (AI-sensitive GPCRs [1]): biphasic | Ki (AI-sensitive GPCRs [1]; [3]): 10 nM | Ki (AI-sensitive GPCRs [1]; read-out: KiLow (AILow binding sites), low affinity site): 2300 nM

Cc1ccc(C(=O)c2c(C)n(CCN3CCOCC3)c3cc(Cl)cc(Cl)c23)c2ccccc12 [Compound 11]
competition for [3H]WIN55212-2 binding (in words) (AI-sensitive GPCRs [1]): inactive | binding at 1 μM (AI-sensitive GPCRs [1]; at 1 μM): no measurable binding

CCn1c(C)c(C(=O)c2ccc(C)c3ccccc23)c2ccccc21 [JWH-451, reference compound]
activation of mouse CB2R measured by receptor internalization (mouse CB2R): do not activate | CB1R internalization (in words) (human CB1R): inactive | CB2R internalization (in words) (human CB2R): stimulated significant CB2R internalization; also recorded: activate | manner of competition for [3H]WIN55212-2 binding (biphasic / monophasic) (AI-sensitive GPCRs [1]): biphasic | Ki (AI-sensitive GPCRs [1]; [3]): 1.5 nM | stimulation of [35S]GTPγS binding (in words) (AI-sensitive GPCRs [2]): increases | [35S]GTPγS response after pertussis toxin (AI-sensitive GPCRs [2]): significantly reduced | [35S]GTPγS response in presence of CB1R and CB2R antagonists (AI-sensitive GPCRs [2]; SR141617 (1 μM) and SR144528 (1 μM)): insensitive; also recorded: not affected

Cc1ccc(C(=O)c2c(C)n(CCN3CCOCC3)c3cnccc23)c2ccccc12 [Compound 13]
manner of competition for [3H]WIN55212-2 binding (biphasic / monophasic) (AI-sensitive GPCRs [1]): biphasic | Ki (AI-sensitive GPCRs [1]; [3]): 5.8 nM

Cc1ccc(C(=O)c2c(C)n(C)c3ccccc23)c2ccccc12 [JWH-450, reference compound]
manner of competition for [3H]WIN55212-2 binding (biphasic / monophasic) (AI-sensitive GPCRs [1]): biphasic

CCn1c(C)c(C(=O)c2ccc(OC)cc2)c2ccccc21 [Compound 14]
competition for [3H]WIN55212-2 binding (in words) (AI-sensitive GPCRs [1]): inactive

CC1=C(CCN2CCOCC2)c2ccccc2/C1=C/c1cccc2ccccc12 [Compound 34, reference compound]
competition for [3H]WIN55212-2 binding (in words) (AI-sensitive GPCRs [1]): does not compete; also recorded: no significant competition

COc1ccc2c(C(=O)c3ccc(C)c4ccccc34)c(C)n(CCN3CCOCC3)c2c1 [Compound 8]
stimulation of [35S]GTPγS binding (in words) (AI-sensitive GPCRs [2]): increase

CCCCCCC(C)(C)c1ccc([C@@H]2C[C@H](O)CC[C@H]2CCCO)c(O)c1 [CP55940]
competition for [3H]CP55940 binding (in words) (CB1R and CB2R): failed to compete

COc1ccc2c(c1)c(C(=O)c1ccc(C)c3ccccc13)c(C)n2CCN1CCOCC1 [Compound 7]
competition for [3H]WIN55212-2 binding (in words) (AI-sensitive GPCRs [1]): inactive; also recorded: loss of binding

C1=C(CCN2CCOCC2)c2ccccc2/C1=C/c1cccc2ccccc12 [Compound 32, reference compound]
competition for [3H]WIN55212-2 binding (in words) (AI-sensitive GPCRs [1]): weakly competes

Cc1c(C(=O)c2cccc3ccccc23)c2ccccc2n1C [JWH-042, reference compound]
manner of competition for [3H]WIN55212-2 binding (biphasic / monophasic) (AI-sensitive GPCRs [1]): biphasic
